Data taken from ChEMBL document CHEMBL4819027, “Design, synthesis and biological evaluation of novel 2-(4-(1H-indazol-6-yl)-1H-pyrazol-1-yl)acetamide derivatives as potent VEGFR-2 inhibitors” (Eur J Med Chem, 2021).

Tests used:
HUVEC [1] = assay: Cytotoxicity against human HUVEC cells assessed as inhibition of cell growth incubated for 72 hrs by MTT assay; format: cell-based
In short: (§1)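 Log-phase cells were seeded at 5 × 10³ per well and attached 24 h. HT-29 and GES-1 were grown in DMEM-based medium, A549/HepG2/HGC-27 in RPMI-1640, HUVEC in ECM with ECGS; all media had 10% FBS. Cells were exposed to graded compound concentrations for 72 h at 37 °C. MTT (5 mg/mL stock) was added for 4 h, formazan dissolved in DMSO, and A490 read. IC50 was obtained by nonlinear sigmoidal regression; mean ± S.E. of three experiments.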

GES1 = assay: Cytotoxicity against human GES-1 cells assessed as inhibition of cell growth incubated for 72 hrs by MTT assay; format: cell-based; conditions: GES1, 72 h; in short: as §1
[2] = molecular target: Vascular endothelial growth factor receptor 2 (Homo sapiens, UniProt P35968); assay: Inhibition of VEGFR2 (unknown origin) incubated for 10 mins followed by kinase substrate addition and measured after 30 mins by caliper mobility shift assay
HT-29 = assay: Antiproliferative activity against human HT-29 cells assessed as cell growth inhibition after 72 hrs by MTT assay; format: functional, cell-based; conditions: HT-29, 72 h; in short: as §1
HepG2 = assay: Antiproliferative activity against human HepG2 cells assessed as cell growth inhibition after 72 hrs by MTT assay; format: functional, cell-based; conditions: HepG2, 72 h; in short: as §1
HGC-27 [3] = assay: Antiproliferative activity against human HGC-27 cells assessed as cell growth inhibition after 72 hrs by MTT assay; format: functional, cell-based; conditions: HGC-27, 72 h; in short: as §1
A549 = assay: Antiproliferative activity against human A549 cells assessed as cell growth inhibition after 72 hrs by MTT assay; format: functional, cell-based; conditions: A549, 72 h; in short: as §1
HGC-27 [4] = assay: Induction of apoptosis in human HGC-27 cells assessed as early apoptotic cells level at 5 uM incubated for 24 hrs by propidium iode and annexin V-FITC staining based flow cytometry (reference value: 1.48%); format: functional
HGC-27 [5] = assay: Induction of apoptosis in human HGC-27 cells assessed as necrotic cells level at 5 uM incubated for 24 hrs by propidium iode and annexin V-FITC staining based flow cytometry (reference value: 1.64%); format: functional
HGC-27 [6] = assay: Induction of apoptosis in human HGC-27 cells assessed as late apoptotic cells level at 5 uM incubated for 24 hrs by propidium iode and annexin V-FITC staining based flow cytometry (reference value: 0.86%); format: functional
HGC-27 [7] = assay: Induction of apoptosis in human HGC-27 cells assessed as viable cells level at 5 uM incubated for 24 hrs by propidium iode and annexin V-FITC staining based flow cytometry (reference value: 96.0%); format: functional
HUVEC [8] = assay: Antiangiogenic activity against HUVEC cells assessed as reduction in VEGF-induced tube formation tube formation incubated for 12 hrs by matrigel-based assay; format: functional, cell-based; conditions: Homo sapiens
In short: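 HUVECs at 4 × 10⁵ cells/mL seeded on Matrigel that had been polymerized 1 h at 37 °C. Cells were stimulated with 20 ng/mL VEGF and treated with compound (1, 2.5, 5 and 10 μM) or 0.1% DMSO vehicle for 12 h at 37 °C. Tubes were imaged by inverted microscopy. Tube length, surface area and branch points were quantified as pixel area.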

HGC-27 [9] = assay: Induction of apoptosis in human HGC-27 cells assessed as total apoptotic cells level at 5 uM incubated for 24 hrs by propidium iode and annexin V-FITC staining based flow cytometry; format: functional

Sequence of Vascular endothelial growth factor receptor 2 (P35968 whole entry): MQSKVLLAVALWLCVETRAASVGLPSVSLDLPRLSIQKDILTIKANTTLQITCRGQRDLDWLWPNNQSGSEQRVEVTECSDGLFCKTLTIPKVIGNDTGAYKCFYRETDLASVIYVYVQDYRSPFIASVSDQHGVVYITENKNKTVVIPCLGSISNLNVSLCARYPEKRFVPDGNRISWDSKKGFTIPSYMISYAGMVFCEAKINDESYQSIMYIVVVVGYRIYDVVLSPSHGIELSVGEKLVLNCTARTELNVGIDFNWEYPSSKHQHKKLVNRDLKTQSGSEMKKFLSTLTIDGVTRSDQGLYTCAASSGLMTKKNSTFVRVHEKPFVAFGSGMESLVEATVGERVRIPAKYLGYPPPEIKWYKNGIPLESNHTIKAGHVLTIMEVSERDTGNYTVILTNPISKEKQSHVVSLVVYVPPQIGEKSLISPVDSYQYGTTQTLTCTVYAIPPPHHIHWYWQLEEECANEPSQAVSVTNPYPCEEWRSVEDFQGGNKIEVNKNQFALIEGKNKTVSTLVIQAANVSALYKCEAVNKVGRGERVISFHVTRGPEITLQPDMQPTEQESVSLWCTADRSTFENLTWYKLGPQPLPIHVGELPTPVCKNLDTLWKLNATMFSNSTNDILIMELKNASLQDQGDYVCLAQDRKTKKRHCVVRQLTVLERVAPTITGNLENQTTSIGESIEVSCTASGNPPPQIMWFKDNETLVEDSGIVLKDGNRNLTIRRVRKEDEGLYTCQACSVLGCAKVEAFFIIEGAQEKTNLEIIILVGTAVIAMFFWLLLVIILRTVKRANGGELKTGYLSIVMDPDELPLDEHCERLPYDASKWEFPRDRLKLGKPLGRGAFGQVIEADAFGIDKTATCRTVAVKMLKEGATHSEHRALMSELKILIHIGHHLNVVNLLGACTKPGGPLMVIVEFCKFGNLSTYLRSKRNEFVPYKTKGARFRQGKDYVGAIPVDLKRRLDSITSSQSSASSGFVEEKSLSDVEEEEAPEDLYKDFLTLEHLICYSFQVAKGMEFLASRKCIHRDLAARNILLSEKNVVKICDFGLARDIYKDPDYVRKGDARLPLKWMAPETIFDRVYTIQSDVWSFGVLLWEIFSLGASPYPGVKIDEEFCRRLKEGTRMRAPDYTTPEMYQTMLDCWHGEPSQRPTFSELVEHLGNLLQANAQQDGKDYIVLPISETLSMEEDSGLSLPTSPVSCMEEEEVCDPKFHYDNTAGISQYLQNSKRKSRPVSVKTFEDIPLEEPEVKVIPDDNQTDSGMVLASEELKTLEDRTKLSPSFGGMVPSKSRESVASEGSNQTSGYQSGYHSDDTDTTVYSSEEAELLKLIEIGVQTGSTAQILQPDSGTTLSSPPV

Row | IC50 [2] [µM] | IC50 (HT-29) [µM] | IC50 (HepG2) [µM] | IC50 (A549) [µM] | Compound | IC50 (HUVEC [1]) [µM] | IC50 (GES1) [µM] | IC50 (HGC-27 [3]) [µM] | Activity (HGC-27 [4]) [%] | Activity (HGC-27 [5]) [%] | Activity (HGC-27 [6]) [%] | Activity (HGC-27 [7]) [%] | inhibition (HUVEC [8]) | Activity (HGC-27 [9]) [%]
1 | 0.892 | 5.21 | 5.63 | 7.96 | O=C(Cn1cc(-c2ccc3c(Nc4cccnc4)n[nH]c3c2)cn1)Nc1ccc(Cl)c(C(F)(F)F)c1 | 8.04 | 12.8 | 3.65 |  |  |  |  |  | 
2 | 0.249 | 6.11 | 4.32 | 4.72 | Cn1cc2ccc(Nc3n[nH]c4cc(-c5cnn(CC(=O)Nc6ccc(Cl)c(C(F)(F)F)c6)c5)ccc34)cc2n1 | 6.4 | 10 | 5.03 |  |  |  |  |  | 
3 | 0.012 | 5.06 | 5.61 | 8.82 | O=C(Cn1cc(-c2ccc3c(NC(=O)C4CC4)n[nH]c3c2)cn1)Nc1cc(C(F)(F)F)ccc1F | 5.26 | 25 | 3.73 |  |  |  |  |  | 
4 |  | > 50 | 25.5 | 20.9 | Cc1ccc(NC(=O)Cc2cccc(-c3ccc4c(NC(=O)C5CC5)n[nH]c4c3)c2)cc1C(F)(F)F | > 50 | 48.5 | 15.6 |  |  |  |  |  | 
5 | 0.0027 | 1.54 | 4.18 | 7.09 | Cc1ccc(NC(=O)Cn2cc(-c3ccc4c(N)n[nH]c4c3)cn2)cc1C(F)(F)F | 5.24 | 6.96 | 4.98 |  |  |  |  |  | 
6 |  | 5.57 | 6.18 | 5.13 | CNC(=O)c1cc(Oc2ccc(NC(=O)Nc3ccc(Cl)c(C(F)(F)F)c3)cc2)ccn1 [SORAFENIB] | 8.33 | 9.59 | 5.22 | 6.91 | 24 | 18.5 | 50.6 | Dose-Dependent Effect | 25.41
7 | 0.0014 | 1.01 | 2.51 | 2.16 | Cc1ccc(NC(=O)Cn2cc(-c3ccc4c(NC(=O)C5CC5)n[nH]c4c3)cn2)cc1C(F)(F)F | 0.95 | 4.24 | 0.63 |  |  |  |  |  | 
8 | 0.012 | 8.09 | 38.1 | 0.96 | Cc1ccc(NC(=O)Cc2ccc(-c3ccc4c(NC(=O)C5CC5)n[nH]c4c3)s2)cc1C(F)(F)F | 5.62 | 13.9 | 3.09 |  |  |  |  |  | 
9 | 0.0023 | 7.78 | 9.08 | 5.34 | Cc1ccc(NC(=O)Cn2cc(-c3ccc4c(NC(=O)c5cccnc5)n[nH]c4c3)cn2)cc1C(F)(F)F | 1.75 | 8.46 | 1.17 |  |  |  |  |  | 
10 | 0.0074 | 3.97 | 11.5 | 19.5 | Nc1n[nH]c2cc(-c3cnn(CC(=O)Nc4cccc(C(F)(F)F)c4)c3)ccc12 | 7.25 | 22.3 | 10.2 |  |  |  |  |  | 
11 | 0.307 | 14.7 | 27.4 | 1.81 | Cc1ccc(NC(=O)Cn2nc(C)c(-c3ccc4c(NC(=O)C5CC5)n[nH]c4c3)c2C)cc1C(F)(F)F | 6.62 | 11.9 | 2.79 |  |  |  |  |  | 
12 | 0.143 | 3.69 | 6.54 | 7.17 | CS(=O)(=O)Cc1cccc(Nc2n[nH]c3cc(-c4cnn(CC(=O)Nc5ccc(Cl)c(C(F)(F)F)c5)c4)ccc23)c1 | 7.22 | 17.7 | 1.26 |  |  |  |  |  | 

Continued, molecule first:

Row | Compound | IC50 [2] [µM] | IC50 (HT-29) [µM] | IC50 (HepG2) [µM] | IC50 (A549) [µM] | IC50 (HUVEC [1]) [µM] | IC50 (GES1) [µM] | IC50 (HGC-27 [3]) [µM] | Activity (HGC-27 [4]) [%] | Activity (HGC-27 [5]) [%] | Activity (HGC-27 [6]) [%] | Activity (HGC-27 [7]) [%] | inhibition (HUVEC [8]) | Activity (HGC-27 [9]) [%]
13 | Cc1ccc(NC(=O)Cn2cc(-c3ccc4c(NC(=O)C5CC5)n[nH]c4c3)nn2)cc1C(F)(F)F |  | > 50 | > 50 | > 50 | < 1 | > 100 | > 50 |  |  |  |  |  | 
14 | Cc1ccc(NC(=O)Cn2cc(-c3ccc4c(NC(=O)c5cnn(C)c5)n[nH]c4c3)cn2)cc1C(F)(F)F | 0.00073 | 4.92 | 2.61 | 3.86 | 4.41 | 1.67 | 0.021 |  |  |  |  |  | 
15 | Cc1ccc(NC(=O)Cn2cc(-c3ccc4c(NC(=O)C5CCCC5)n[nH]c4c3)cn2)cc1C(F)(F)F | 0.015 | 0.19 | 8.34 | 1.58 | 1.49 | 0.75 | 0.5 |  |  |  |  |  | 
16 | Cc1ccc(NC(=O)Cn2cc(-c3ccc4c(NC(=O)C5CCN(C)CC5)n[nH]c4c3)cn2)cc1C(F)(F)F | 0.011 | 1.79 | 15.3 | 5.28 | 53.9 | 5.31 | 0.16 |  |  |  |  |  | 
17 | Nc1n[nH]c2cc(-c3cnn(CC(=O)Nc4cc(C(F)(F)F)ccc4F)c3)ccc12 | 0.022 | 7.83 | 13.3 | 20.5 | 23.9 | 7.64 | 15.5 |  |  |  |  |  | 
18 | Cc1ccc(NC(=O)Cc2ccc(-c3ccc4c(NC(=O)C5CC5)n[nH]c4c3)cc2)cc1C(F)(F)F |  | 44.7 | > 50 | 45.1 | > 100 | > 100 | 33.7 |  |  |  |  |  | 
19 | Cn1cc(Nc2n[nH]c3cc(-c4cnn(CC(=O)Nc5ccc(Cl)c(C(F)(F)F)c5)c4)ccc23)cn1 | 0.22 | 9.17 | 10.4 | 12.1 | 4.03 | 13.3 | 12.5 |  |  |  |  |  | 
20 | Cc1ccc(NC(=O)Cn2cc(-c3ccc4c(NCC5CC5)n[nH]c4c3)cn2)cc1C(F)(F)F | 0.06 | 11 | 22.3 | 9.88 | 17.9 | 12 | 1.22 |  |  |  |  |  | 
21 | CNS(=O)(=O)c1cc(Nc2n[nH]c3cc(-c4cnn(CC(=O)Nc5ccc(Cl)c(C(F)(F)F)c5)c4)ccc23)ccc1C | 0.407 | 3.27 | 3.83 | 1.37 | 1.45 | 3.37 | 0.39 |  |  |  |  |  | 
22 | O=C(Cn1cc(-c2ccc3c(NC(=O)C4CC4)n[nH]c3c2)cn1)Nc1ccc(Cl)c(C(F)(F)F)c1 | 0.014 | 1.37 | 6.03 | 8.55 | 1.07 | 29.8 | 1.05 |  |  |  |  |  | 
23 | Cc1ccc(NC(=O)Cn2cc(-c3ccc4c(NC(=O)C(C)C)n[nH]c4c3)cn2)cc1C(F)(F)F | 0.028 | 0.48 | 13.7 | 2.48 | 2.43 | > 100 | 0.39 |  |  |  |  |  | 
24 | Nc1n[nH]c2cc(-c3cnn(CC(=O)Nc4ccc(Cl)c(C(F)(F)F)c4)c3)ccc12 | 0.012 | 3.57 | 7.71 | 12.5 | 6.84 | 12 | 7.68 |  |  |  |  |  | 
25 | Cc1ccc(NC(=O)Cn2cc(-c3ccc4c(NC(=O)C5CC5)n[nH]c4c3)c(C)n2)cc1C(F)(F)F | 0.027 | 7.03 | 20.4 | 1.65 | 4.92 | 3.09 | 0.65 |  |  |  |  |  | 
26 | CCNc1n[nH]c2cc(-c3cnn(CC(=O)Nc4ccc(C)c(C(F)(F)F)c4)c3)ccc12 | 0.038 | 8.32 | 15.1 | 8.48 | > 50 | 1.9 | 1.19 |  |  |  |  |  | 
